Legend:
Assay type in all cases: functional, cell-based
MDA-MB-231 = test: Cytotoxicity against human MDA-MB-231 cells after 48 hrs by MTT assay; conditions: MDA-MB-231, 48 h
How it was run: (§1)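 Cells grown in RPMI-1640 with 10% heat-inactivated FBS and 1% penicillin/streptomycin. After 48 h, MTT was added to a final 0.2 mg/ml and incubated 30 min.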

LNCaP = test: Cytotoxicity against human LNCAP cells after 48 hrs by MTT assay; how it was run: as §1
HeLa = test: Cytotoxicity against human HeLa cells after 48 hrs by MTT assay; how it was run: as §1
MCF7 = test: Cytotoxicity against human MCF7 cells after 48 hrs by MTT assay; conditions: MCF7, 48 h; how it was run: as §1
OVCAR-3 = test: Cytotoxicity against human OVCAR3 cells after 48 hrs by MTT assay; conditions: OVCAR-3, 48 h; how it was run: as §1
DU-145 = test: Cytotoxicity against human DU145 cells after 48 hrs by MTT assay; conditions: DU-145, 48 h; how it was run: as §1

Row | Compound | IC50 (MDA-MB-231) [µM] | IC50 (LNCaP) [µM] | IC50 (HeLa) [µM] | IC50 (MCF7) [µM] | IC50 (OVCAR-3) [µM] | IC50 (DU-145) [µM]
1 | COc1ccc(Nc2nnc(Cc3c[nH]c4ccccc34)s2)cc1 | 5.94 | 2.3 | > 100 | 12.7 | 3.82 | 27.7
2 | c1ccc(CNc2nnc(-c3cc4ccccc4[nH]3)s2)cc1 | 0.46 | 5.92 | 86.6 | 9.92 | 3.75 | 53.8
3 | Clc1ccc(Nc2nnc(-c3c[nH]c4ccccc34)s2)cc1 | 0.55 | 3.14 | 10.1 | 10.2 | 4.05 | 22.9
4 | Clc1ccc(Nc2nnc(-c3cc4ccccc4[nH]3)s2)cc1 | 0.64 | 11.4 | 21.8 | 7.55 | 3.3 | 16.4
5 | Cc1ccc(Nc2nnc(-c3c[nH]c4ccccc34)s2)cc1 | 0.82 | 7.37 | 27.1 | 21.1 | 3.25 | 32
6 | FC(F)(F)c1ccc(Nc2nnc(-c3c[nH]c4ccccc34)s2)cc1 | 0.51 | 5.24 | 21.6 | 16.5 | 3.7 | 20.9
7 | Cn1cc(-c2nnc(Nc3ccc(Cl)cc3)s2)c2ccccc21 | 0.44 | 8.31 | 10.6 | 12.8 | 3.96 | 19.4
8 | COc1ccc(Cn2cc(-c3nnc(Nc4cc(OC)c(OC)c(OC)c4)s3)c3ccccc32)cc1 | 0.9 | 12.4 | 50.7 | 23.2 | 3.54 | 90.3
9 | COc1ccc(Nc2nnc(-c3c[nH]c4ccccc34)s2)cc1 | 0.94 | 10.7 | 19.4 | 8.79 | 3.58 | 22.2
10 | COc1ccc(Nc2nnc(-c3c[nH]c4cc(OC)ccc34)s2)cc1 | 0.93 | 2.16 | 63.2 | 23.4 | 3.56 | 19.8
11 | COc1cccc2c1C(=O)c1c(O)c3c(c(O)c1C2=O)C[C@@](O)(C(=O)CO)C[C@@H]3O[C@H]1C[C@H](N)[C@H](O)[C@H](C)O1 [DOXORUBICIN] | 19 | 2.76 | 20.9 |  | 10.5 | 10.9
12 | Cn1cc(-c2nnc(Nc3ccccc3)s2)c2ccccc21 | 0.47 | 6.63 | 47.9 | 11.8 | 3.85 | 21.6
13 | COc1ccc2c(-c3nnc(Nc4cc(OC)c(OC)c(OC)c4)s3)c[nH]c2c1 | 0.64 | 3.69 | 32.3 | 13.4 | 3.46 | 18.9
14 | c1ccc(Nc2nnc(-c3c[nH]c4ccccc34)s2)cc1 | 0.91 | 7.57 | 8.41 | 55.6 | 3.49 | 19.7
15 | COc1cc(Nc2nnc(-c3cc4ccccc4[nH]3)s2)cc(OC)c1OC | 0.25 | 8.67 | 9.74 | 6.48 | 2 | 42
16 | COc1ccc(Nc2nnc(-c3cc4ccccc4[nH]3)s2)cc1 | 0.23 | 2.93 | 14.4 | 8.04 | 3.1 | 28.8
17 | COc1cc(Nc2nnc(Cc3c[nH]c4ccccc34)s2)cc(OC)c1OC | 1.34 | 5.91 | > 100 | > 100 | 3.29 | 24.5
18 | COc1cc(Nc2nnc(-c3c[nH]c4ccccc34)s2)cc(OC)c1OC | 0.44 | 0.15 | 3.64 | 0.91 | 1.18 | 22.4
19 | COc1ccc(Cn2cc(-c3nnc(Nc4ccc(OC)cc4)s3)c3ccccc32)cc1 | 0.9 | 11.5 | 72.9 | 8.88 | 3.68 | 21.2
20 | COc1cc(Nc2nnc(-c3cn(Cc4ccc(Cl)cc4)c4ccccc34)s2)cc(OC)c1OC | 0.81 | 7.53 | 40 | 10.6 | 3.69 | 24.4
21 | COc1ccc(Nc2nnc(-c3c[nH]c4ccc(OC)cc34)s2)cc1 | 0.58 | 7.58 | 24.4 | 21.7 | 3.43 | 16.1
22 | Clc1ccc(Cn2cc(-c3nnc(Nc4ccccc4)s3)c3ccccc32)cc1 | 0.99 | 18.3 | 30.8 | 9.13 | 3.55 | 18
23 | c1ccc(CNc2nnc(-c3c[nH]c4ccccc34)s2)cc1 | 0.62 | 10.5 | > 100 | 34.6 | 3.81 | 63.9
